From ChEMBL document CHEMBL4354828, “Discovery of Taniborbactam (VNRX-5133): A Broad-Spectrum Serine- and Metallo-β-lactamase Inhibitor for Carbapenem-Resistant Bacterial Infections” (J Med Chem, 2020) come the findings set out here.

In brackets after ≈: the same amount, converted by molar mass.

Series [1] relates to Escherichia coli. The series can be described thus: Inhibition of VIM-1/VIM-2/VIM-4/NDM-1 in Escherichia coli assessed as cefepime antibacterial activity at 4 ug/ml after 16 to 20 hrs by CLSI-based microbroth dilution method. The method, boiled down: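 Panel of 14 clinical isolates expressing class B VIM- or NDM-type MBLs: E. coli (4), E. cloacae (2), K. pneumoniae (4), P. aeruginosa (1), A. baumannii (3).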
(In general: Dilution methods test growth across graded concentrations, often in twofold steps.)

The subject of series [2] is Klebsiella pneumoniae. The series can be described thus: Inhibition of KPC-2/SHV12/TEM-1 in Klebsiella pneumoniae CDC-0361 assessed as piperacillin antibacterial activity at 16 ug/ml after 16 to 20 hrs by CLSI-based microbroth dilution method (Rvb > […] ug/ml).
Series [3] relates to Pseudomonas aeruginosa. The series can be described thus: Inhibition of VIM in Pseudomonas aeruginosa CDC-0457 assessed as cefepime antibacterial activity at 8 ug/ml after 16 to 20 hrs by CLSI-based microbroth dilution method.
Series [4] concerns Escherichia coli. The series can be described thus: Inhibition of NDM-1/CMY-6/OXA-1 in Escherichia coli CDC-0055 assessed as meropenem antibacterial activity at 4 ug/ml after 16 to 20 hrs by CLSI-based microbroth dilution method (reference value: […] ug/ml).
Series [5] has as its system Klebsiella pneumoniae. The series can be described thus: Inhibition of KPC-2/SHV12/TEM-1 in Klebsiella pneumoniae CDC-0361 assessed as meropenem antibacterial activity at 4 ug/ml after 16 to 20 hrs by CLSI-based microbroth dilution method (reference value: […] ug/ml).
Series [6] relates to Klebsiella pneumoniae. The series can be described thus: Inhibition of OXA-232/OXA-9/TEM-1A/CTX-M-15/OXA-1 in Klebsiella pneumoniae CDC-0066 assessed as piperacillin antibacterial activity at 16 ug/ml after 16 to 20 hrs by CLSI-based microbroth dilution method (Rvb > […] ug/ml).
Series [7] has as its system Klebsiella pneumoniae. The series can be described thus: Inhibition of VIM-27/CTX-M-15/SHV-11/OXA-1 in Klebsiella pneumoniae CDC-0040 assessed as meropenem antibacterial activity at 4 ug/ml after 16 to 20 hrs by CLSI-based microbroth dilution method.
A short description of series [8]: Inhibition of bacterial OXA-1 using nitrocefin as substrate preincubated for 15 mins followed by susbtrate addition and measured after 10 mins by spectrophotometric method. The arrangement: species or system Bacteria.
In series [9] the test system is Klebsiella pneumoniae ATCC BAA-1705. As to the kind of experiment: Inhibition of KPC-2 in Klebsiella pneumoniae ATCC BAA 1705 assessed as piperacillin antibacterial activity at 16 ug/ml after 16 to 20 hrs by CLSI-based microbroth dilution method (Rvb > […] ug/ml).
Series [10] has as its system Pseudomonas aeruginosa. The series can be described thus: Inhibition of VIM in Pseudomonas aeruginosa CDC-0457 assessed as piperacillin antibacterial activity at 16 ug/ml after 16 to 20 hrs by CLSI-based microbroth dilution method.
For series [11], the system named is Escherichia coli. As to the kind of experiment: Inhibition of NDM-1/CMY-6/OXA-1 in Escherichia coli CDC-0055 assessed as cefepime antibacterial activity at 8 ug/ml after 16 to 20 hrs by CLSI-based microbroth dilution method. Put shortly: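 MDR β-lactamase-producing Gram-negative clinical isolates. […] MIC was reported as the inhibitor concentration that restores the partner's antibacterial activity.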

A further series has as its target Coagulation factor X (Homo sapiens, UniProt P00742). As to the kind of experiment: Inhibition of human factor Xa at 100 uM.
In series [12] the test system is Klebsiella pneumoniae. As to the kind of experiment: Inhibition of KPC/Cephalosporinase in Klebsiella pneumoniae 664-1 assessed as cefepime antibacterial activity at 4 ug/ml after 16 to 20 hrs by CLSI-based microbroth dilution method (Rvb > […] ug/ml).
Series [13] is described as follows: Inhibition of bacterial SHV-5 using cefotaxime as substrate preincubated for 15 mins followed by susbtrate addition and measured after 10 mins by spectrophotometric method. Further details: species or system Bacteria; call rule not given here.
The next series concerns the target Cytochrome P450 2C19 (Homo sapiens, UniProt P33261). As to the kind of experiment: Inhibition of human CYP2C19 at 100 uM. The format is ADME.
The test system of series [14] is Escherichia coli. As to the kind of experiment: Effect on growth of Escherichia coli J53 expressing SHV5/ AmpC/TEM-1 after 16 to 20 hrs by CLSI-based microbroth dilution method. In kind it is organism-based. Conditions: in vivo.
The next series addresses Trypsin (Homo sapiens, UniProt P07477+P07478+P35030). As to the kind of experiment: Inhibition of human trypsin at 100 uM. The format is protein assay.
The target in series [15] is Matrix metalloproteinase-9 (Homo sapiens, UniProt P14780). As to the kind of experiment: Inhibition of human MMP9 at 100 uM.
Chain of Matrix metalloproteinase-9 (P14780 whole entry): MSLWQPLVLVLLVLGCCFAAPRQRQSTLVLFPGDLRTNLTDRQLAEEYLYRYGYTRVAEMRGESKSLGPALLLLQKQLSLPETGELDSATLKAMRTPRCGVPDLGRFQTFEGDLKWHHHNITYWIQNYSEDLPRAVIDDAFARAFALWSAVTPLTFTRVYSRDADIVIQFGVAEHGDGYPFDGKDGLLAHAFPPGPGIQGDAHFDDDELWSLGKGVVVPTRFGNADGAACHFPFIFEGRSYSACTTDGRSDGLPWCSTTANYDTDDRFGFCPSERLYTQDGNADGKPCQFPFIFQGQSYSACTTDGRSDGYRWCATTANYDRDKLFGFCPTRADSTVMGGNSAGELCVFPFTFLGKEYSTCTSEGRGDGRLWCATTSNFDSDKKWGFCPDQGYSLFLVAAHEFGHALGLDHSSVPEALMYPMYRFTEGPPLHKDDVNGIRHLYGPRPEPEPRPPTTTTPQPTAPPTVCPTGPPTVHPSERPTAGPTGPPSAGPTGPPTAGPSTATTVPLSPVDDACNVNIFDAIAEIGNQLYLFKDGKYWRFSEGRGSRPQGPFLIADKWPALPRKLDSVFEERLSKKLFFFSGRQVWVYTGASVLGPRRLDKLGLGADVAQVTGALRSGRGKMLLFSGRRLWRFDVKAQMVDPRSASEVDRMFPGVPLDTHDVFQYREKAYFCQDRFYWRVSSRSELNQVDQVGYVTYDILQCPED
Series [16] concerns the target 72 kDa type IV collagenase (Homo sapiens, UniProt P08253). As to the kind of experiment: Inhibition of human MMP2 at 100 uM.
Series [17] has as its system Enterobacter cloacae. As to the kind of experiment: Effect on growth of Enterobacter cloacae 144200 expressing p99 AmpC after 16 to 20 hrs by CLSI-based microbroth dilution method. In kind it is organism-based. Conditions: in vivo.
Series [18] has as its system Klebsiella pneumoniae. As to the kind of experiment: Effect on growth of wild type Klebsiella pneumoniae CI 09 after 16 to 20 hrs by CLSI-based microbroth dilution method. The format is organism-based.
Series [19] is described as follows: Inhibition of bacterial KPC-2 using imipenem as substrate preincubated for 15 mins followed by susbtrate addition and measured after 10 mins by spectrophotometric method. The arrangement: species or system Bacteria.
The test system of series [20] is Pseudomonas aeruginosa. The series can be described thus: Effect on growth of Pseudomonas aeruginosa Ps296 AmpC/VIM-2/TEM-1 after 16 to 20 hrs by CLSI-based microbroth dilution method. In kind it is organism-based. Conditions: in vivo.
In the next series the target is Cytochrome P450 3A4 (Homo sapiens, UniProt P08684). As to the kind of experiment: Inhibition of human CYP3A4 at 100 uM. The format is ADME.
Chain of Cytochrome P450 3A4 (P08684 whole entry): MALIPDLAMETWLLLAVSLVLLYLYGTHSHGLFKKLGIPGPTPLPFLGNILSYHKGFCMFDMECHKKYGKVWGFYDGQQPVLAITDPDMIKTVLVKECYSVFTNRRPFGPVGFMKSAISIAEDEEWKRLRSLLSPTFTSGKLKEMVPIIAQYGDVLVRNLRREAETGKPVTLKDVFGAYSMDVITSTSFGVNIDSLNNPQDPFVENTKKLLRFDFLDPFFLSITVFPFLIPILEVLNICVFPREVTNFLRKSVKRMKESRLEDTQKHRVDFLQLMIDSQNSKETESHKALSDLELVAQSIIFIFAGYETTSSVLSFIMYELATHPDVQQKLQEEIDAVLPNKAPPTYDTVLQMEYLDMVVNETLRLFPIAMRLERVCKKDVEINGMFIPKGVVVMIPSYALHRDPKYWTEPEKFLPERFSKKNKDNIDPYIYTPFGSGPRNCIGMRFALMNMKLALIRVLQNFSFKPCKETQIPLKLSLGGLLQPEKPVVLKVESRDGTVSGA
Series [21] has as its system Klebsiella pneumoniae. The series can be described thus: Antibacterial activity against Klebsiella pneumoniae UNT-065-1 expressing CTX-M14 infected in CD1 mouse assessed as log reduction in viable bacterial count in lung at 16 mg/kg, sc administered as single dose co-treated with 32 mg/kg cefepime and measured after 24 hrs post infection (reference value: 9.27 +/- 0.21). In kind it is functional.

In series [22] the test system is Escherichia coli. As to the kind of experiment: Inhibition of TEM/CTX-M/SHV/Cephalosporinase in Escherichia coli EC1552 assessed as cefepime antibacterial activity at 4 ug/ml after 16 to 20 hrs by CLSI-based microbroth dilution method (reference value: […] ug/ml).
For another series, the target named is Interstitial collagenase (Homo sapiens, UniProt P03956). The series can be described thus: Inhibition of human MMP1 at 100 uM.
Chain of Interstitial collagenase (P03956 whole entry): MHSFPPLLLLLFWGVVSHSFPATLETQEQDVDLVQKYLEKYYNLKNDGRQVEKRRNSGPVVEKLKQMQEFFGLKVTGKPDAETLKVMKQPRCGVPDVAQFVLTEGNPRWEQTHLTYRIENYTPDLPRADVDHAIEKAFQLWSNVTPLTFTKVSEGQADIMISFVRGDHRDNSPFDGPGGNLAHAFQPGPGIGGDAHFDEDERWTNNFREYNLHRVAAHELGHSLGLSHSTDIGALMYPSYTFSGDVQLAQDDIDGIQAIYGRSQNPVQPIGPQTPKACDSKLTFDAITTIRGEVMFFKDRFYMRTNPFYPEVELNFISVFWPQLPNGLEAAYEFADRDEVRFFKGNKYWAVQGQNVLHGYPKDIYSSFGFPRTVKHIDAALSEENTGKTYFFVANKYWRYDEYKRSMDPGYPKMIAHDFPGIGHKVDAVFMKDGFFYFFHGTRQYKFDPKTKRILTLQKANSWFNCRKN
The nature of series [23]: Cytotoxicity against human HeLa cells assessed as growth inhibition at 256 ug/ml relative to control. In kind it is cell-based. The note with it: read-out: Activity.
Series [24] has as its system Klebsiella pneumoniae. As to the kind of experiment: Effect on growth of Klebsiella pneumoniae UMM expressing SHV5/KPC-2/TEM-1 after 16 to 20 hrs by CLSI-based microbroth dilution method. In kind it is organism-based. The note with it: in vivo.
For series [25], the system named is Enterobacter cloacae. As to the kind of experiment: Inhibition of TEM/CTX-M/SHV/Cephalosporinase in Enterobacter cloacae CH23 assessed as cefepime antibacterial activity at 4 ug/ml after 16 to 20 hrs by CLSI-based microbroth dilution method (Rvb > […] ug/ml).
The next series deals with Staphylococcus aureus. The series can be described thus: Effect on growth of wild type Staphylococcus aureus ATCC 29213 after 16 to 20 hrs by CLSI-based microbroth dilution method. The format is organism-based.
A further series deals with Klebsiella aerogenes. As to the kind of experiment: Effect on growth of Enterobacter aerogenes 188548 expressing AmpC after 16 to 20 hrs by CLSI-based microbroth dilution method. The format is organism-based. The note with it: in vivo.

Chain of 72 kDa type IV collagenase (P08253 whole entry): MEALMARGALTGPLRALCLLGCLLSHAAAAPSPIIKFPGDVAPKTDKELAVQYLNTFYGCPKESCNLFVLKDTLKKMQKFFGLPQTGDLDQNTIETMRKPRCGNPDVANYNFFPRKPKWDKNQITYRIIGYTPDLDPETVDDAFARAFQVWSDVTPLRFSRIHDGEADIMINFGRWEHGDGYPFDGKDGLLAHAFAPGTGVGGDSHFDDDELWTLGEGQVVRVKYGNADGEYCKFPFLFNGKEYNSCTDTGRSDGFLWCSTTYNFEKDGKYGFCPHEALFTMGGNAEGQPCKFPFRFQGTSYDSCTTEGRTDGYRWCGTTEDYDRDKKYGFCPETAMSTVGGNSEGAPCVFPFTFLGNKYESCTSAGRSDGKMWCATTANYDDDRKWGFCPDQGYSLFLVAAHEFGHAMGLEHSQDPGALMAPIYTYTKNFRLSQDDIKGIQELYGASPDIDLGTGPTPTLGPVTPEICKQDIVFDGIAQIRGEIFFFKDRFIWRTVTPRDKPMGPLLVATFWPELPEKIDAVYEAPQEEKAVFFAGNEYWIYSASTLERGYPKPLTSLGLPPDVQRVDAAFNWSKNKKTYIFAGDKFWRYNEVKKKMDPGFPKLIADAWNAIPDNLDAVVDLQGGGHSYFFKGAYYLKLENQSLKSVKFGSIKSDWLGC
Chain of Coagulation factor X (P00742 41-179 limits assumed): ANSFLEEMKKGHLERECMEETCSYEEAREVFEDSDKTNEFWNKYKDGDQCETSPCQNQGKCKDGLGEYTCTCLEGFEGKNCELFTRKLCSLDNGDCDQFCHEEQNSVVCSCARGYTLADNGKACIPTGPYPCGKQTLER
Chain of Coagulation factor X (P00742 235-488 limits assumed): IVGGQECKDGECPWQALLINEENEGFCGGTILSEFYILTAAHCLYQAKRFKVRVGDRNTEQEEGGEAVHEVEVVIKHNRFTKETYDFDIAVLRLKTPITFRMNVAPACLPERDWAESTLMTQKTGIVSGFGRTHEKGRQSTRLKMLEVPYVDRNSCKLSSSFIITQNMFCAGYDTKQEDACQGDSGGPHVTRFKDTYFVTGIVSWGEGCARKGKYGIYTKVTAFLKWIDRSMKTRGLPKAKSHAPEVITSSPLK
Chain of Cytochrome P450 2C19 (P33261 whole entry): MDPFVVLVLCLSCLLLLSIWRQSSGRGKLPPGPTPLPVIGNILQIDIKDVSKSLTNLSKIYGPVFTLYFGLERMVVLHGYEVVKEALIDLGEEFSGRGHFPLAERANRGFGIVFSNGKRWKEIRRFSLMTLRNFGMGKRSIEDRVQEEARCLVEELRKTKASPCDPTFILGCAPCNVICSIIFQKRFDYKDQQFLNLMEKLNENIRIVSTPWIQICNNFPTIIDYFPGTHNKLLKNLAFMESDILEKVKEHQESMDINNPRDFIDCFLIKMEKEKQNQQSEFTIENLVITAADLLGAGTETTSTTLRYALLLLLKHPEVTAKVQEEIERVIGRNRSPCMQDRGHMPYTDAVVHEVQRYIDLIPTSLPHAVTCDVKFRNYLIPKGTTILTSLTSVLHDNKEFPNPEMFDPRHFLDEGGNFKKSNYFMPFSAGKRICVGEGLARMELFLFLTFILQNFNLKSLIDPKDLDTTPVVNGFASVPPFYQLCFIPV

Usually IC50 stands for the midpoint of a concentration-inhibition curve. Read a low IC50 as greater potency. `NC(=O)[C@@H]1CC[C@@H]2CN1C(=O)N2OS(=O)(=O)O` [AVIBACTAM]: in the series on Escherichia coli [1], the MIC50 is above 32 µg/mL. In addition, in the series on Escherichia coli [1], the MIC90 is above 32 µg/mL. Further, the MIC with Klebsiella pneumoniae [2] is 2 µg/mL (≈ 7.54 µM); in the series on Pseudomonas aeruginosa [3], above 16 µg/mL; with Escherichia coli [4], 8 µg/mL (≈ 30.2 µM); in the series on Klebsiella pneumoniae [5] it was 0.015 µg/mL (≈ 0.0566 µM); in the series on Klebsiella pneumoniae [6], 8 µg/mL (≈ 30.2 µM); with Klebsiella pneumoniae [7], above 16 µg/mL. In addition, the MIC in series [9] is 4 µg/mL (≈ 15.1 µM); in the series with Pseudomonas aeruginosa [10], above 16 µg/mL; in the series with Escherichia coli [11] it was 16 µg/mL (≈ 60.3 µM). Half-maximal inhibition in series [8] (IC50) required 40 nM.

`NCCN[C@H]1CC[C@H](CC(=O)N[C@H]2Cc3cccc(C(=O)O)c3OB2O)CC1`: the “inhibition (INH)” value (at Coagulation factor X; against Cytochrome P450 2C19; on Trypsin; in series [15]; in [16]; on Cytochrome P450 3A4) was “Not Active” each time. In addition, the “inhibition (INH)” value at Interstitial collagenase is reported as “Not Active”. Further, the MIC50 with Escherichia coli [1] came to 1 µg/mL (≈ 2.57 µM). The MIC90 in the series with Escherichia coli [1] turned out to be 4 µg/mL (≈ 10.3 µM). For the same molecule, the MIC in the series with Klebsiella pneumoniae [12] was 0.25 µg/mL (≈ 0.642 µM); in the series on Klebsiella pneumoniae [2] it was 1 µg/mL (≈ 2.57 µM); in the series with Pseudomonas aeruginosa [3], 0.125 µg/mL (≈ 0.321 µM); against Escherichia coli [14], above 128 µg/mL; in the series on Escherichia coli [4] it was 0.25 µg/mL (≈ 0.642 µM); in the series with Klebsiella pneumoniae [5], 0.015 µg/mL (≈ 0.0385 µM). In addition, the MIC in the series on Klebsiella pneumoniae [6] is above 16 µg/mL; in the series on Klebsiella pneumoniae [7], 8 µg/mL (≈ 20.6 µM); against Enterobacter cloacae [17], above 128 µg/mL; with Klebsiella pneumoniae [18], above 128 µg/mL; in the series on Pseudomonas aeruginosa [20] it was above 128 µg/mL; in the series with Escherichia coli [22], 0.5 µg/mL (≈ 1.28 µM). Also, the MIC in series [9] was 4 µg/mL (≈ 10.3 µM); in the series on Pseudomonas aeruginosa [10], 16 µg/mL (≈ 41.1 µM); in the series with Klebsiella pneumoniae [24], above 128 µg/mL; with Enterobacter cloacae [25], 0.5 µg/mL (≈ 1.28 µM); in the series on Escherichia coli [11], 2 µg/mL (≈ 5.14 µM); in the series on Staphylococcus aureus, above 128 µg/mL. In addition, in the series with Klebsiella aerogenes, the MIC was above 128 µg/mL. For the same molecule, the IC50 in series [13] stood at 0.4 nM; in series [19], 30 nM; in [8], 160 nM. In addition, the Activity in the series on Klebsiella pneumoniae [21] was determined as 4.51 log10CFU. For the same molecule, the inhibition at 256 ug/ml in series [23] was below 20%.
